Our source for the IC50 and inhibition in vivo values is ChEMBL document CHEMBL1129512, “Studies on the mechanism of phosphatidylinositol 3-kinase inhibition by wortmannin and related analogs” (J Med Chem, 1996).

As a reminder, the pIC50 is the negative decadic logarithm of the IC50, by convention in mol/L. A higher pIC50 goes with a low IC50. By inhibition in vivo is commonly meant how much of the control response was suppressed. A low value points to little suppression.

pIC50: −log10 of the molar value. Where only a bound is given, the exact number is not on record here.

Test [1] in a line: In vitro inhibitory activity against Phosphatidylinositol 3-Kinase. Put shortly:
(§1)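 Purified PI 3-kinase from bovine brain was used as the enzyme source. Results are reported as IC50 values.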

The nature of test [2]: Inhibition of Phosphatidylinositol 3-Kinase. Put shortly: as §1
For test [3], the system named is Mus musculus. Put plainly: In vivo inhibition of tumor growth in C3H Mammary model was evaluated at dose 10 mg/kg peroral administration. The following applies: route oral. Format: functional. Put shortly: (§2)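 Murine C3H mammary tumour fragments were implanted subcutaneously by trochar in the axillary region, in groups of 10 randomized mice. Oral dosing started 1 day after implant, daily ×10, as a suspension in 2.5% emulphor EL-620 in 0.9% NaCl (water for one analog). Tumour weight, calculated as length×width²×0.5 from calipers, was measured the day after the last dose. Percent inhibition was calculated versus controls. Groups with >25% lethality were scored toxic.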

Test [4] concerns Mus musculus. Put plainly: In vivo inhibition of tumor growth in C3H Mammary model was evaluated at dose 5.0 mg/kg peroral administration; range is 60-79%. To be noted: route oral. It is filed as functional. Put shortly:
as §2

For test [5], the system named is Mus musculus. Put plainly: In vivo inhibition of tumor growth in C3H Mammary model was evaluated at dose 1.0 mg/kg peroral administration. It is filed as functional. The following applies: route oral. The method, boiled down: (§3)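 Murine tumours were serially passaged as tumour fragments, implanted s.c. by trochar in the axillary region. Daily oral dosing began 1 day after implant, as a suspension in 2.5% emulphor EL-620 in 0.9% NaCl. There were 10 randomized mice per group. Tumours were measured by caliper the day after the last dose, with weight = length × width² × 0.5. Inhibition was 100 × (1 − mean treated/mean control weight). A group was toxic if lethality was >25%.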

Test [6] has as its system Mus musculus. Put plainly: In vivo inhibition of tumor growth in C3H Mammary model was evaluated at dose 0.50 mg/kg peroral administration. It is filed as functional. To be noted: route oral. Put shortly:
as §3

Test [7] has as its system Mus musculus. Kind of test: In vivo inhibition of tumor growth in C3H Mammary model was evaluated at dose 8.0 mg/kg peroral administration; range is 60-79%. It is filed as functional. To be noted: route oral. The method, boiled down:
as §3

In test [8] the test system is Mus musculus. Kind of test: In vivo inhibition of tumor growth in C3H Mammary model was evaluated at dose 16 mg/kg peroral administration. Format: functional. The following applies: route oral. The method, boiled down: as §3

In turn, `CC/N=C/C1=C(O)O[C@H](COC)[C@@]2(C)C1=C(O)C(=O)C1=C2[C@H](OC(C)=O)C[C@]2(C)C(=O)CC[C@@H]12` had a pIC50 in test [1] of under 6.30.

Compound `CCN(/C=C1\C(=O)O[C@H](COC)[C@@]2(C)C1=C(O)C(=O)C1=C2[C@H](OC(C)=O)C[C@]2(C)C(=O)CC[C@@H]12)CC` had a pIC50 in test [2] of 7.10. In the test on Mus musculus [3], this compound gave an inhibition in vivo at 10 mg/kg of over 25%. The compound also showed an inhibition in vivo at 5 mg/kg in the test with Mus musculus [4] of 79%.

As for `COC[C@H]1OC(=O)c2coc3c2[C@@]1(C)C1=C(C3=O)[C@@H]2C[C@@H](OC(C)=O)C(=O)[C@@]2(C)C[C@H]1OC(C)=O`, the pIC50 in test [1] is 6.51.

In test [1], `COC[C@H]1OC(=O)C2=CCOC3=C2[C@@]1(C)C1=C(C3=O)[C@@H]2CCC(=O)[C@@]2(C)C[C@H]1OC(C)=O` gave a pIC50 of 6.57.

In the test with Mus musculus [5], `COC[C@H]1OC(=O)c2coc3c2[C@@]1(C)C1=C(C3=O)[C@@H]2CC[C@H](O)[C@@]2(C)C[C@H]1OC(C)=O` yielded an inhibition in vivo at 1 mg/kg of over 25%. For the same compound, in the test on Mus musculus [6], the inhibition in vivo at 0.5 mg/kg was under 60%. This compound showed a negative-log IC50 (pIC50) in test [1] of 9.30.

`COC[C@H]1OC(=O)c2coc3c2[C@@]1(C)C1=CC[C@]2(C)C(=O)CC[C@H]2C1C3=O` (stereo not given in full) yielded an inhibition in vivo at 8 mg/kg with Mus musculus [7] of 79%. Moreover, the inhibition in vivo at 16 mg/kg in the test with Mus musculus [8] was over 25%. This compound had a pIC50 in test [1] of 7.27.

On to `CCC/N=C\C1=C(O)O[C@H](COC)[C@@]2(C)C1=C(O)C(=O)C1=C2[C@H](OC(C)=O)C[C@]2(C)C(=O)CC[C@@H]12`, for which the negative-log IC50 (pIC50) in test [1] is under 6.30.

In the case of `CCCCS/C=C1\C(=O)O[C@H](COC)[C@@]2(C)C1=C(O)C(=O)C1=C2[C@H](OC(C)=O)C[C@]2(C)C(=O)CC[C@@H]12`, in test [1], the pIC50 is 7.28.

For the compound `COC[C@H]1OC(=O)c2coc3c2[C@@]1(C)C1=C(C3=O)[C@@H]2CC=C(OC(C)=O)[C@@]2(C)C[C@H]1OC(C)=O`, in test [1], the negative-log IC50 (pIC50) was 7.23. The pIC50 values of the last two compounds are within 0.2 log units of each other.
